Measurements as given in ChEMBL document CHEMBL1155603, “Stilbene glycoside sulfates from Polygonum cuspidatum” (J Nat Prod, 2000).
Activity calls are given as the source filed them. No cut-off for these calls is given here.

Assays:
Candida albicans = test: Antifungal activity against Candida albicans; format: functional, organism-based
In short: (§1)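 In vitro susceptibility test on yeasts, run by the National Committee for Clinical and Laboratory Standards procedure.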

Cryptococcus neoformans = test: Antifungal activity against Cryptococcus neoformans; format: functional, organism-based; in short: as §1
Candida parapsilosis = test: Antifungal activity against Candida parapsilosis; format: functional, organism-based; in short: as §1
Candida tropicalis = test: Antifungal activity against Candida tropicalis; format: functional, organism-based; in short: as §1
Sporothrix schenckii = test: Antifungal activity against Sporothrix schenckii; format: functional, organism-based
Aspergillus fumigatus = test: Antifungal activity against Aspergillus fumigatus; format: functional, organism-based
Trichophyton rubrum = test: Antifungal activity against Trichophyton rubrum; format: functional, organism-based
Fonsecaea pedrosoi = test: Antifungal activity against Fonsecaea pedrosoi; format: functional, organism-based
A549 = test: Cytotoxicity against human A549 cells after 96 hrs by MTT assay; format: functional, cell-based; settings: A549, 96 h

In the case of `O=S(=O)(O)O[C@H]1[C@H](O)[C@@H](O)[C@H](Oc2cc(O)cc(/C=C\c3ccc(O)cc3)c2)O[C@@H]1CO`, the Activity (Candida albicans) is reported as “inactive”, the Activity (Cryptococcus neoformans) is reported as “inactive” and the Activity (Candida parapsilosis) is reported as “inactive”. The Activity (Candida tropicalis) was “inactive”, the Activity (Sporothrix schenckii) was “inactive” and the Activity (Aspergillus fumigatus) was “inactive”. For the same compound, the Activity (Trichophyton rubrum) was “inactive” and the Activity (Fonsecaea pedrosoi) was “inactive”.
`O=S(=O)(O)OC[C@H]1O[C@@H](Oc2cc(O)cc(/C=C/c3ccc(O)cc3)c2)[C@H](O)[C@@H](O)[C@@H]1O` was tested, and the Activity (Candida albicans) was “inactive”, the Activity (Cryptococcus neoformans) was “inactive” and the Activity (Candida parapsilosis) was “inactive”. The Activity (Candida tropicalis) was “inactive”, the Activity (Sporothrix schenckii) was “inactive” and the Activity (Aspergillus fumigatus) was “inactive”. For the same compound, the Activity (Trichophyton rubrum) was “inactive” and the Activity (Fonsecaea pedrosoi) was “inactive”.
`O=S(=O)(O)Oc1cc(/C=C/c2ccc(O)cc2)cc(O[C@@H]2O[C@H](CO)[C@@H](O)[C@H](O)[C@H]2O)c1` was tested, and the Activity (Candida albicans) was “inactive”, the Activity (Cryptococcus neoformans) was “inactive” and the Activity (Candida parapsilosis) was “inactive”. For the same compound, the Activity (Candida tropicalis) was “inactive”, the Activity (Sporothrix schenckii) was “inactive” and the Activity (Aspergillus fumigatus) was “inactive”. For the same compound, the Activity (Trichophyton rubrum) was “inactive” and the Activity (Fonsecaea pedrosoi) was “inactive”.
`O=S(=O)(O)Oc1cc(/C=C\c2ccc(O)cc2)cc(O[C@@H]2O[C@H](CO)[C@@H](O)[C@H](O)[C@H]2O)c1` was tested, and the Activity (Candida albicans) was “inactive”, the Activity (Cryptococcus neoformans) was “inactive” and the Activity (Candida parapsilosis) was “inactive”. The Activity (Candida tropicalis) was “inactive”, the Activity (Sporothrix schenckii) was “inactive” and the Activity (Aspergillus fumigatus) was “inactive”. The Activity (Trichophyton rubrum) was “inactive” and the Activity (Fonsecaea pedrosoi) was “inactive”.
In the case of `O=S(=O)([O-])O[C@H]1[C@H](O)[C@@H](O)[C@H](Oc2cc(O)cc(/C=C/c3ccc(O)cc3)c2)O[C@@H]1CO.[K+]`, the IC50 (A549) is reported as 80 µg/mL, the Activity (Candida albicans) is reported as “inactive” and the Activity (Cryptococcus neoformans) is reported as “inactive”. The Activity (Candida parapsilosis) was “inactive”, the Activity (Candida tropicalis) was “inactive” and the Activity (Sporothrix schenckii) was “inactive”. The Activity (Aspergillus fumigatus) was “inactive”, the Activity (Trichophyton rubrum) was “inactive” and the Activity (Fonsecaea pedrosoi) was “inactive”.
`O=S(=O)(O)Oc1ccc(/C=C/c2cc(O)cc(O[C@@H]3O[C@H](CO)[C@@H](O)[C@H](O)[C@H]3O)c2)cc1` was tested, and the Activity (Candida albicans) was “inactive”, the Activity (Cryptococcus neoformans) was “inactive” and the Activity (Candida parapsilosis) was “inactive”. The Activity (Candida tropicalis) was “inactive”, the Activity (Sporothrix schenckii) was “inactive” and the Activity (Aspergillus fumigatus) was “inactive”. The Activity (Trichophyton rubrum) was “inactive” and the Activity (Fonsecaea pedrosoi) was “inactive”.
With `O=S(=O)(O)OC[C@H]1O[C@@H](Oc2cc(O)cc(/C=C\c3ccc(O)cc3)c2)[C@H](O)[C@@H](O)[C@@H]1O` the Activity (Candida albicans) was “inactive”, the Activity (Cryptococcus neoformans) was “inactive” and the Activity (Candida parapsilosis) was “inactive”. The Activity (Candida tropicalis) was “inactive”, the Activity (Sporothrix schenckii) was “inactive” and the Activity (Aspergillus fumigatus) was “inactive”. The Activity (Trichophyton rubrum) was “inactive” and the Activity (Fonsecaea pedrosoi) was “inactive”.
`O=S(=O)(O)O[C@H]1[C@H](Oc2cc(O)cc(/C=C/c3ccc(O)cc3)c2)O[C@H](CO)[C@@H](O)[C@@H]1O` was tested, and the Activity (Candida albicans) was “inactive”, the Activity (Cryptococcus neoformans) was “inactive” and the Activity (Candida parapsilosis) was “inactive”. The Activity (Candida tropicalis) was “inactive”, the Activity (Sporothrix schenckii) was “inactive” and the Activity (Aspergillus fumigatus) was “inactive”. For the same compound, the Activity (Trichophyton rubrum) was “inactive” and the Activity (Fonsecaea pedrosoi) was “inactive”.
For `O=S(=O)(O)O[C@H]1[C@H](Oc2cc(O)cc(/C=C\c3ccc(O)cc3)c2)O[C@H](CO)[C@@H](O)[C@@H]1O`, the Activity (Candida albicans) was “inactive”, the Activity (Cryptococcus neoformans) was “inactive” and the Activity (Candida parapsilosis) was “inactive”. For the same compound, the Activity (Candida tropicalis) was “inactive”, the Activity (Sporothrix schenckii) was “inactive” and the Activity (Aspergillus fumigatus) was “inactive”. For the same compound, the Activity (Trichophyton rubrum) was “inactive” and the Activity (Fonsecaea pedrosoi) was “inactive”.
